From ChEMBL document CHEMBL4706770, “SD-91 as A Potent and Selective STAT3 Degrader Capable of Achieving Complete and Long-Lasting Tumor Regression” (ACS Med Chem Lett, 2021) come the findings set out here.

Activity calls are given as the source filed them. The rule behind the calls is not given here.

Data set [1] has as its target Signal transducer and activator of transcription 3 (Homo sapiens, UniProt P40763). The data set is described as follows: Induction of STAT3 degradation in human MOLM-16 cells assessed as decrease in STAT3 level at 10 uM incubated for 4 hrs by proteomic analysis. The format is cell-based. The conditions noted are these: MOLM16. Summed up:
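MOLM-16 cells treated with 1 or 10 μM for 4 h. Protein levels measured by quantitative proteomics across more than 7000 proteins.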

Data set [2] relates to Mus musculus. The data set is described as follows: In vivo induction of STAT3 degradation in SCID mouse xenografted with human MOLM16 cells assessed as reduction in STAT3 in tumor tissue at 50 mg/kg, iv measured after 24 hrs by immunoblotting analysis. The class given is functional, organism-based. The gist of the method:
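SCID mice bearing MOLM-16 tumors given a single iv dose of 50 mg/kg or dosing vehicle. Tumor lysates immunoblotted for STAT3, STAT1 and STAT6 at time points from 1 h to at least 24 h.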

The test system of data set [3] is Mus musculus. The data set is described as follows: In vivo induction of STAT3 degradation in SCID mouse xenografted with human MOLM16 cells assessed as reduction in phosphorylated STAT3 level in tumor tissue at 50 mg/kg, iv measured after 24 hrs by immunoblotting analysis. The class given is functional, organism-based. The gist of the method:
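SCID mice bearing MOLM-16 or SU-DHL-1 xenografts given a single iv dose of 50 mg/kg or dosing vehicle. Tumor lysates immunoblotted for p-STAT3 Y705 and total STAT3 at time points up to 48 h (MOLM-16) and 24 h (SU-DHL-1).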

A short description of data set [4]: Antitumor activity against human MOLM16 cells xenografted in SCID mouse assessed as tumor regression at 50 mg/kg, iv administered weekly measured after 2 weeks. The format is functional. The gist of the method:
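SCID mice bearing MOLM-16 xenografts given compound iv once weekly at 25 or 50 mg/kg. Tumor volume and body weight measured every 2 days. Growth inhibition expressed against vehicle-treated controls.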

Data set [5] has as its target T1, Protein cereblon/Signal transducer and activator of transcription 4 (Homo sapiens) (UniProt Q96SW2+Q14765). The data set is described as follows: Protac activity at CRBN/STAT4 in human MOLM16 cells assessed as STAT4 degradation at 0.25 to 100 uM incubated for 4 hrs by Western blot analysis. The class given is cell-based. The conditions noted are these: dose 0.25-100 µM. The gist of the method: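 Cells treated 4 h with compounds across 25 nM to 100 μM; STAT proteins detected by Western blot with GAPDH as loading control; STAT3 DC50 estimated by densitometry of STAT3 relative to GAPDH. Applies to MOLM-16 for all STATs, and to SU-DHL-1 and SUP-M2 for STAT3.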
(In general: A western blot detects proteins with antibodies after separation by electrophoresis.)

Data set [6] has as its target Protein cereblon/Signal transducer and activator of transcription 6 (Homo sapiens) (UniProt P42226+Q96SW2). The data set is described as follows: Protac activity at CRBN/STAT6 in human SU-DHL-1 cells assessed as STAT6 degradation at 0.25 to 100 uM incubated for 4 hrs by Western blot analysis. The class given is cell-based. The following applies: dose 0.25-100 µM.
Data set [7] concerns the target Protein cereblon/Signal transducer and activator of transcription 2 (Homo sapiens) (UniProt Q96SW2+P52630). The data set is described as follows: Protac activity at CRBN/STAT2 in human SUP-M2 cells […] at 0.25 to 100 uM incubated for 4 hrs by Western blot analysis. The following applies: SUPM2, dose lower 0.25 µM. The class given is cell-based.

In data set [8] the target is T1, Protein cereblon/Signal transducer and activator of transcription 4 (Homo sapiens). The data set is described as follows: Protac activity at CRBN/STAT4 in human SUP-M2 cells assessed as STAT4 degradation at 0.25 to 100 uM incubated for 4 hrs by Western blot analysis. The format is cell-based. The following applies: SUPM2, dose 0.25-100 µM.
A short description of data set [9]: Drug uptake in SCID mouse xenografted with human MOLM16 cells assessed as (2-(((5S,8S,10aR)-8-(((S)-5-amino-1-(benzhydrylamino)-1,5-dioxopentan-2-yl)carbamoyl)-3-(8-(2-(2,6-dioxopiperidin-3-yl)-1-oxoisoindolin-4-yl)oct-7-yno yl)-6-oxodecahydropyrrolo[1,2-a][1,5]diazocin-5-yl)carbamoyl)-1H-indole-5-carbonyl)phosphonic acid level in tumor tissue at 50 mg/kg, iv measured after 6 hrs by LC-MS/MS. The format is ADME, organism-based. The conditions noted are these: in vivo. The gist of the method: (§1)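 SCID mice bearing MOLM-16 xenografts given a single iv dose of 50 mg/kg. Concentrations of parent and hydrolysis product measured in plasma (ng/mL) and tumor tissue (ng/g) at 1, 6 and 24 h.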
(A xenograft is tissue or cells of one species grown in another, often human tumour cells in immunodeficient mice.)

Data set [10] in a line: Drug uptake in SCID mouse xenografted with human MOLM16 cells assessed as (2-(((5S,8S,10aR)-8-(((S)-5-amino-1-(benzhydrylamino)-1,5-dioxopentan-2-yl)carbamoyl)-3-(8-(2-(2,6-dioxopiperidin-3-yl)-1-oxoisoindolin-4-yl)oct-7-yno yl)-6-oxodecahydropyrrolo[1,2-a][1,5]diazocin-5-yl)carbamoyl)-1H-indole-5-carbonyl)phosphonic acid level in tumor tissue at 50 mg/kg, iv measured after 24 hrs by LC-MS/MS. The format is ADME, organism-based. The conditions noted are these: in vivo. The gist of the method: as §1

Data set [11] is described as follows: Drug metabolism buffer pH 4 assessed as conversion to (2-(((5S,8S,10aR)-8-(((S)-5-amino-1-(benzhydrylamino)-1,5-dioxopentan-2-yl)carbamoyl)-3-(8-(2-(2,6-dioxopiperidin-3-yl)-1-oxoisoindolin-4-yl)oct-7-ynoyl)-6-oxodecahydropyrrolo[1,2-a][1,5]diazocin-5-yl)carbamoyl)-1H-indole-5-carbonyl)phosphonic acid by measured after 96 hrs at 37 degC by LC/MS/MS analysis.

T1 sequence (Q14765 whole entry, looked up): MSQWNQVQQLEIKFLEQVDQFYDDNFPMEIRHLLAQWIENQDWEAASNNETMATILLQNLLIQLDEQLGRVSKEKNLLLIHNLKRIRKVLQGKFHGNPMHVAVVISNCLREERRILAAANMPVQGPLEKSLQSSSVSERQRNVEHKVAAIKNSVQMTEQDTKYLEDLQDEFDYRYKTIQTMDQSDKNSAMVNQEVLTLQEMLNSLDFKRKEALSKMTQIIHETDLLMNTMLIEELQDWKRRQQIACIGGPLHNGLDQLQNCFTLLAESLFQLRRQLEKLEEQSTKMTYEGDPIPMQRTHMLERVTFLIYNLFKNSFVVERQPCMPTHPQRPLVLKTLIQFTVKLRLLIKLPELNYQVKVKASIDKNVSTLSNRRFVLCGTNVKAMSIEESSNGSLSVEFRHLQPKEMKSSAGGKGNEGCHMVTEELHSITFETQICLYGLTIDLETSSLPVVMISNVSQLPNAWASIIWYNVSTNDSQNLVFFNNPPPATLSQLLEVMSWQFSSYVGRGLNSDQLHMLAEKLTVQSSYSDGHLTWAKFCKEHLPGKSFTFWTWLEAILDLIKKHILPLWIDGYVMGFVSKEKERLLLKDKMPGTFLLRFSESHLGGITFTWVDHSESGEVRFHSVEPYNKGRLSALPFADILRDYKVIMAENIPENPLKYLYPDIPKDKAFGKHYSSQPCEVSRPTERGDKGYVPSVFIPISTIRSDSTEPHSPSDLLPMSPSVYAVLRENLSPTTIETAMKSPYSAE
T1 sequence (Q96SW2 whole entry, looked up): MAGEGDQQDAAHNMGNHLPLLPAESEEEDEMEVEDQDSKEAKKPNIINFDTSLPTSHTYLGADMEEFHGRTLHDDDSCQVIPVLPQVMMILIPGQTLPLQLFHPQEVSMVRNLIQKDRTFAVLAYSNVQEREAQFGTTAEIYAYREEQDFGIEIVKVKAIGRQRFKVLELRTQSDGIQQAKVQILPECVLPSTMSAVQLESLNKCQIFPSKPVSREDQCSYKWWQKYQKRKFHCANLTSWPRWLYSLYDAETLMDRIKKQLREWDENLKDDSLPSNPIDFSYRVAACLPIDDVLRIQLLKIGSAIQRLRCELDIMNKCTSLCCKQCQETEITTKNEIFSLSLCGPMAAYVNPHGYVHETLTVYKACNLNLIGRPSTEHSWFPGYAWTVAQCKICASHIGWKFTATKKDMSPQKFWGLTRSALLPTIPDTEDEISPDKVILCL
Sequence of Signal transducer and activator of transcription 3 (P40763 whole entry): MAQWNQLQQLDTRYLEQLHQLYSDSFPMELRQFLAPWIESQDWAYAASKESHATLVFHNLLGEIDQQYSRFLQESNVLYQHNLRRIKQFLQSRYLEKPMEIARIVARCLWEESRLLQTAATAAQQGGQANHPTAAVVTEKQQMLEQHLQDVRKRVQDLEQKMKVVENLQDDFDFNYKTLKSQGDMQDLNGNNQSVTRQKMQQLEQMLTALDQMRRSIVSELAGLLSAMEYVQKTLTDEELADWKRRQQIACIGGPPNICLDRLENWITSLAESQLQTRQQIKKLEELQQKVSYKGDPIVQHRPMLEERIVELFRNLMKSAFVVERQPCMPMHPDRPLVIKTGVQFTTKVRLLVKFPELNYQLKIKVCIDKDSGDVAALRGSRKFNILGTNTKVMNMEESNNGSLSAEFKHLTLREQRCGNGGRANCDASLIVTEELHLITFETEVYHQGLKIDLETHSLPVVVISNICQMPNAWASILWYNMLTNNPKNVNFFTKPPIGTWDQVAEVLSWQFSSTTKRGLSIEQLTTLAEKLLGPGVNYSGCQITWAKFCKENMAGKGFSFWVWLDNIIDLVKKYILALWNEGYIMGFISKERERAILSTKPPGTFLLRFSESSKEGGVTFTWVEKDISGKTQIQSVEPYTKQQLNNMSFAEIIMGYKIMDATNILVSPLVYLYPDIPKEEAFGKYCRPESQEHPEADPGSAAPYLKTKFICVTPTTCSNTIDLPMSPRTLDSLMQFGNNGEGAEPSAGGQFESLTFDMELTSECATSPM
Sequence of Protein cereblon/Signal transducer and activator of transcription 2 (Homo sapiens) (P52630 whole entry, looked up): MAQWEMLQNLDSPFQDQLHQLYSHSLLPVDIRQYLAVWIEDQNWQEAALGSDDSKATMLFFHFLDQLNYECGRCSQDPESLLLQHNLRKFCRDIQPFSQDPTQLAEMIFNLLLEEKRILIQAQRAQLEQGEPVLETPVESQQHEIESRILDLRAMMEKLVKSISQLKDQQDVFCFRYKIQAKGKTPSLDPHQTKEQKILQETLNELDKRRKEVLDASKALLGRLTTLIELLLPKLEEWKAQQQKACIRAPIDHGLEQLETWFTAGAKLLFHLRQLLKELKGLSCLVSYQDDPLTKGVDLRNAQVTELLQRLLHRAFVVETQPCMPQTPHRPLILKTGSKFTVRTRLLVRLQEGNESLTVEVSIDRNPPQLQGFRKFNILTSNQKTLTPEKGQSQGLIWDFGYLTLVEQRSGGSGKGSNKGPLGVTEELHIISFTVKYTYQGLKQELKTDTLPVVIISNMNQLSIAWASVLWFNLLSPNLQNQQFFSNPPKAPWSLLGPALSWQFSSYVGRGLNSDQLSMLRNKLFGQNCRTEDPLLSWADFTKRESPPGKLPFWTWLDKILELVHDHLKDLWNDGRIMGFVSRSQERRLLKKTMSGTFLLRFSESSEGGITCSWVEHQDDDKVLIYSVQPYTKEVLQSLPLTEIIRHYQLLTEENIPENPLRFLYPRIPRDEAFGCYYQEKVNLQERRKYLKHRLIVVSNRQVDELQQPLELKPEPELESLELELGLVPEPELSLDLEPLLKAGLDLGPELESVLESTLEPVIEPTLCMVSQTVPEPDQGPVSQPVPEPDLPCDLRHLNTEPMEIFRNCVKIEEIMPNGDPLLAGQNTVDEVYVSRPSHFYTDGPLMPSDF
Sequence of Protein cereblon/Signal transducer and activator of transcription 2 (Homo sapiens) (Q96SW2 whole entry, looked up): as the sequence (Q96SW2 whole entry, looked up) above
Sequence of Protein cereblon/Signal transducer and activator of transcription 6 (Homo sapiens) (P42226 2-847 limits assumed): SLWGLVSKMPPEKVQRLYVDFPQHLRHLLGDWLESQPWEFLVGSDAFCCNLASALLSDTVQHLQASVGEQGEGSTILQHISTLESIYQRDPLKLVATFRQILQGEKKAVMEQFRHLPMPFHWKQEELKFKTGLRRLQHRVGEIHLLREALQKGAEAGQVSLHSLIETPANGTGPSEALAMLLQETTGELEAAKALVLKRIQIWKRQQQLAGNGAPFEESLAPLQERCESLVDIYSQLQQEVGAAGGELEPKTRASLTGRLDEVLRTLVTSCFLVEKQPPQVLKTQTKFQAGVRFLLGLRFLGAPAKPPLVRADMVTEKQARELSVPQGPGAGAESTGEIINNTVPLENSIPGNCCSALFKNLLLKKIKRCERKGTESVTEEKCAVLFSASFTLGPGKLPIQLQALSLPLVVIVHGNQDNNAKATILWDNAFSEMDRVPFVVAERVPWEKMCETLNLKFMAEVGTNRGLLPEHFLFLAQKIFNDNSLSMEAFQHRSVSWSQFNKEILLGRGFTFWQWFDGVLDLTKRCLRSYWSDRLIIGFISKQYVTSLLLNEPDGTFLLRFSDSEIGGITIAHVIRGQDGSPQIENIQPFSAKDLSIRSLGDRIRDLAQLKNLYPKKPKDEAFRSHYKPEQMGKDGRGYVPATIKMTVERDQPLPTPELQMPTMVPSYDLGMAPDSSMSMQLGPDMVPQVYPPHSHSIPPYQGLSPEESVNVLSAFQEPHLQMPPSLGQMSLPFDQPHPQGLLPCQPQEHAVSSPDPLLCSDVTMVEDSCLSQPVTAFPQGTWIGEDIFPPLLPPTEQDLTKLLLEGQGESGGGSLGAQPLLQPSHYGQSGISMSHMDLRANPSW
Sequence of Protein cereblon/Signal transducer and activator of transcription 6 (Homo sapiens) (Q96SW2 whole entry partner): as the sequence (Q96SW2 whole entry, looked up) above

`NC(=O)CC[C@H](NC(=O)[C@@H]1CC[C@@H]2CCN(C(=O)CCCCCC#Cc3cccc4c3CN(C3CCC(=O)NC3=O)C4=O)C[C@H](NC(=O)c3cc4cc(C(=O)P(=O)(O)O)ccc4[nH]3)C(=O)N21)C(=O)NC(c1ccccc1)c1ccccc1` (stereo partly specified): the result (in [1]; with Mus musculus [2]; in the data set with Mus musculus [3]) was Active. Also, the Activity in data set [4] was found to be 100%.
For `NC(=O)CC[C@H](NC(=O)[C@@H]1CC[C@@H]2CCN(C(=O)CCCCCC#Cc3cccc4c3CN(C3CCC(=O)NC3=O)C4=O)C[C@H](NC(=O)c3cc4cc(C(F)(F)P(=O)(O)O)ccc4[nH]3)C(=O)N21)C(=O)NC(c1ccccc1)c1ccccc1` (stereo partly specified), the outcome in data set [5], in [6], in data set [7] and in data set [8] was inactive. Also, the Drug uptake in data set [9] came to 1750 ng/g; in data set [10] it was 396 ng/g. Moreover, the Drug metabolism in data set [11] was determined as 25%.
